In the library only some 7.4% were active in any assay of this set; here they are far more common.
S1P1 ag pot – S1P1 agonists and agonism potentiators, primary screen, cell-based, primary and confirmation screens, CRE-bla reporter; 56,000 compounds, 0.57% hits; activation, % at 9.5 µM; S1P1 CRE-bla cells, forskolin, beta-lactamase FRET, potentiator mode; S1P1 agonist co-added at EC20, 2 nM; 100% = saturating reference agonist, 0% = basal; AID 449, 2006;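 active means activation above a cutoff set at the mean activation of all tested compounds plus 3 SD, cut at about 54% in these data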;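 further: forskolin at 4 µM as EC80 and the EC20 agonist is SEW2871; 100% = SEW2871 at its EC100 plus forskolin at EC80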
S1P3 ag – human S1P3 receptor agonists, primary screen, cell-based, primary and confirmation, NFAT-BLA reporter; Sphingosine 1-phosphate receptor 3 (Homo sapiens), Q99500; 60,000 compounds, 0.1% hits; activation, % at 4.5 µM; S1P3 NFAT-BLA reporter cells, agonism, FRET ratio; relative to 1 µM S1P, basal subtracted;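 active means activation above the screen-wide mean plus 3 SD, cut at about 4.5% in these data, passing the limit was not always enough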
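Assay system: CHO cells stably expressing human S1P3, Gα16 and NFAT-β-lactamase reporter. Timing: overnight plating, 4 h compound 37 °C, 2 h substrate RT. Signal: β-lactamase FRET emission ratio 460/535 nm. Measure: percent activation versus median 1 µM S1P response, basal-subtracted, per plate. Repeats: primary screen single test, confirmation screen in triplicate.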
Jurkat tox 60K – cytotoxicity toward Jurkat T cells, primary screen, cytotoxicity control, cell-based, Jurkat E6.1, 60K MLSMR library. Jurkat E6.1 viability, ATP luminescence, 48 h. inhibition, % at 4 µM. 56,000 compounds, 1.2% hits. AID 463, 2006;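 active means inhibition above the mean inhibition of all tested compounds plus 3 SD, cut at about 28% in these data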
M1 ag – M1 muscarinic receptor agonists, primary screen, CHO-M1 cells, Fluo-4 calcium, agonist mode. Fluo-4 calcium fluorescence; stronger effect = higher value. AID 626, 2007. 64,000 compounds, 3% hits. B-score at 10 µM. Muscarinic acetylcholine receptor M1;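 active means fluorescence rise, raw or as B-score row- and column-corrected plate score, outside the 99.7% band of its plate's samples, either direction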
JNK3 inh – JNK3 kinase activity inhibitors, primary screen, biochemical, human, purified enzyme | HTS | AID 746, 2007 | inhibition, % at 8 µM | 60,000 compounds, 0.61% hits; in the data active means inhibition above about 17%;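 further: 0% = DMSO and 100% = reference inhibitor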
M1 antagonist – antagonists of rat M1 muscarinic receptor; Muscarinic acetylcholine receptor M1 (Rattus norvegicus), P08482; AID 628, 2007; 64,000 compounds, 3.4% hits; CHO-M1 cells, Fluo-4 calcium, ACh EC80 antagonist mode; stronger effect = lower value; B-score at 10 µM;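 active means calcium fluorescence response, raw or row-and-column corrected B-score, differing from the plate sample mean either way at a set confidence level, mostly lower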
M1 agonist conf – rat M1 muscarinic receptor agonists, confirmation, CHO-M1 cells, Fluo-4 calcium, duplicate retest. Fluo-4 calcium fluorescence, agonist mode; actives lie on both sides. fluorescence change (max-min) at 10 µM. 1,700 compounds, 19% hits. shares compounds with M1 ag;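 active means fluorescence change differs from the solvent-only DMSO control mean at a set confidence level in both duplicate runs; inconclusive means differs from solvent-only control mean in just one of two runs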;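 further: an EC20 dose of acetylcholine follows compound addition during the same imaging run; raw fluorescence intensity difference in instrument units with no normalization to controls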
M4 ag counter – agonist activity at rat M4 receptor, confirmation, counter-screen for M1 allosteric modulator project, cell-based, agonist mode; fluorescence change (max-min) at 10 µM; CHO M4/Gqi5 cells, Fluo-4 calcium fluorescence; actives lie on both sides; 1,700 compounds, 9% hits; shares compounds with M1 ag; AID 1741, 2009;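 active means fluorescence change differing from the plate's solvent-only control wells at 99.7% confidence in both duplicates, whether higher or lower; inconclusive means differs from solvent controls in only one of two duplicates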
Target sequence (P08485 whole entry, looked up): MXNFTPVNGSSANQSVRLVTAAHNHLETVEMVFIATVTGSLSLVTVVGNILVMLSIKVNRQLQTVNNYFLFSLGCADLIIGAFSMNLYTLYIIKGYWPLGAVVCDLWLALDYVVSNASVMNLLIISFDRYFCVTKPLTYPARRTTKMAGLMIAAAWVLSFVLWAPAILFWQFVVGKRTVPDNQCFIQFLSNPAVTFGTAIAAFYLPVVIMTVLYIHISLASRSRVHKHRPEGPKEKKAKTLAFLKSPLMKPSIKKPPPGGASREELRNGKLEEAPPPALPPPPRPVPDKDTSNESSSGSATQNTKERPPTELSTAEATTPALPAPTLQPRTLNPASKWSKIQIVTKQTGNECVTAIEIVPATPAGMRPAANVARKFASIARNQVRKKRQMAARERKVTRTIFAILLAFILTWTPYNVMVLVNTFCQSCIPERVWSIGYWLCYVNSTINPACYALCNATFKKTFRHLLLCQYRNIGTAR
* = called active by the depositor; ? = inconclusive; . = not tested or not shown.

SMILES	S1P1 ag pot	S1P3 ag	Jurkat tox 60K	M1 ag	JNK3 inh	M1 antagonist	M1 agonist conf	M4 ag counter
O=C(Nc1ccccc1)N(C1=NCCC1)c1ccc(OC(F)F)cc1	-20.8	-1.3	0.9	-0.114	8.2	-0.641	.	.
Cc1nc2nc[nH]n2c(=O)c1CCC(C)C	-5.6	0.9	2.5	-0.568	2.5	-1.4	.	.
COC(=O)CCCCCNc1ccc(C(=O)OC)cc1N	15.4	-2.5	4.2	0.0877	3.7	0.0262	.	.
Cn1nnnc1P(=O)(c1ccccc1)c1ccccc1	.	.	.	-0.0275	.	0.325	.	.
Cc1nn(Cc2ccccc2Cl)c2sc(C(=O)OC3CCCC3=O)cc12 (stereo not drawn)	-33.8	-0.6	-5.2	-0.364	3.6	-0.07	.	.
O=C(NCC1CCCO1)C1CCCCN1S(=O)(=O)c1ccc(F)cc1 (stereo not drawn)	.	.	.	-0.774	.	1.13	.	.
COC(=O)c1cc(NC(=O)C2COc3ccccc3O2)ccc1Cl (stereo not drawn)	8.3	0.3	2.5	5.72*	-2.8	-0.602	-17.4	-33.1
Cc1nc(N2CCc3ccccc32)[nH]c(=O)c1CCC(C)C	-30.8	-0.1	3.7	0.0663	-2.4	-0.294	.	.
CN1CCC(NC(=O)c2cccs2)CC1	-10.2	-0.9	7.0	6.57*	1.5	-0.054	-17	?
COc1ccc(OC)c(C(=O)CN2CCN(S(=O)(=O)c3ccc(Br)cc3)CC2)c1	20.6	0.1	-6.6	27.7*	2.9	0.406	-25	-21.3
COc1ccc(N2CCN(C(=O)CSc3nnnn3-c3ccc4c(c3)OCCO4)CC2)cc1	31.2	-0.5	9.7	-3.03*	-2.4	-0.296	-17.6	?
CCN=C1SC(CC(=O)Nc2ccccc2)C(=O)N1CC (stereo not drawn)	1.7	0.4	3.5	10.9*	-11.1	-3.76*	?	-55.8
COCCNc1ncnc2c1cnn2Cc1ccc(Cl)cc1	-9.9	-0.3	4.6	3.13*	-1.5	-0.964	?	-44.9
O=C1CN(C(=O)c2ccc(Br)o2)C(c2ccc(F)cc2)c2cc(Cl)ccc2N1 (stereo not drawn)	-27.4	-0.7	-4.3	2.82*	2.9	-0.845	-14.6	?
Cc1nn(C)c(C)c1S(=O)(=O)N(CC(=O)NCCN1CCOCC1)c1ccc(C(C)C)cc1	-17.9	-0.6	-5.6	1.12	11.0	-0.0978	.	.
Cc1cc(-c2ccccc2)c(C#N)c(N)n1	.	.	.	0.355	.	-0.292	.	.
Cc1c(NC(=O)CSC2=C(C#N)C(c3ccccc3F)CC(=O)N2)c(=O)n(-c2ccccc2)n1C (stereo not drawn)	-19.9	0.2	3.7	3.43*	-10.5	0.182	-27.4	?
O=C(NCCN1CCN(c2ccccc2)CC1)c1cccn2c(=O)c3ccccc3nc12	.	.	.	-0.18	.	-0.239	.	.
CSc1nc2[nH]c3c(c2c2ncnn12)CCCC3	-29.4	0.0	.	8.11*	-6.5	-0.175	?	-68.2
Cc1cccc(N2CCN(C(=O)C3CCN(S(=O)(=O)c4cccc5cccnc45)CC3)CC2C)c1 (stereo not drawn)	22.6	-0.2	5.6	8.62*	1.6	-1.85	-11.6	?
COc1ccc(C(=O)N2CCN(S(=O)(=O)c3cc(Cl)ccc3OC)CC2)cc1	-5.3	0.2	-2.8	0.277	4.6	1.4	.	.
CC(=O)c1ccc(OCC(O)CN2CC(C)OC(C)C2)cc1 (stereo not drawn)	-10.7	-0.8	-0.2	-0.298	4.3	-0.0011	.	.
CCCc1nc(SCC(=O)N2CCC(Cc3ccccc3)CC2)c2c(=O)n(C)c(=O)n(C)c2n1	20.7	-0.4	-4.9	4*	-2.9	-1.19	-13.3	-21.4
CCCCn1c(SCC(=O)Nc2ccc3c(c2)OCO3)nc2c1c(=O)n(C)c(=O)n2C	-15.9	0.2	1.6	-0.616	-4.5	0.203	.	.
Cc1nc(SCC(=O)NCc2ccco2)c2c(C)c(C)sc2n1	-6.6	0.6	0.7	10.9*	-10.5	0.11	-10	-42.9
SMILES	S1P1 ag pot	S1P3 ag	Jurkat tox 60K	M1 ag	JNK3 inh	M1 antagonist	M1 agonist conf	M4 ag counter
Cc1cccc(N2CCN(C(=O)C3CCN(S(=O)(=O)c4cccc5nsnc45)CC3)CC2C)c1 (stereo not drawn)	42.0	-1.8	1.8	16.1*	-0.2	-2.04	-32.8*	-87.7
Cc1cc(C)c2cc(C#N)c(SCC(=O)NCC3CCCO3)nc2c1 (stereo not drawn)	2.8	-1.9	6.1	2.64*	-12.3	-0.436	?	?
CCc1nc(SCC(=O)N2CCN(c3ccccc3)CC2)c2c(=O)n(C)c(=O)n(C)c2n1	0.0	-0.6	-10.1	0.816	0.9	-1.31	.	.
O=C(C1CCN(c2nnc(-n3cccc3)s2)CC1)N1CCN(Cc2ccc3c(c2)OCO3)CC1	2.8	0.5	21.9	-2.61*	-1.1	-1.31	-11.7	-61.6
O=C(Nc1ccncc1)c1cccc(F)c1	-9.5	0.6	-7.3	-0.167	2.9	-0.227	.	.
Cc1cc(C(=O)NCc2ccccc2Br)no1	-15.0	-0.7	0.7	-0.0016	-0.3	0.00418	.	.
COCCNC(=O)c1ccccc1NC(=O)C1COc2ccccc2O1 (stereo not drawn)	.	.	.	5.65*	.	-0.286	-29.4*	-120*
O=C(OCC1OC2C(Oc3nc(=O)ccn32)C1O)c1ccccc1 (stereo not drawn)	0.2	-0.9	0.8	2.4	-4.3	-0.492	.	.
CCn1c2ccccc2c2nnc(SCC(=O)NC(C(=O)OC)C(C)C)nc21 (stereo not drawn)	-52.4	-0.6	3.1	0.364	2.3	0.655	.	.
CCCCCOC(=O)c1ccc(NC(=O)c2ccco2)cc1	6.3	-0.8	1.0	0.0131	3.1	0.666	.	.
COc1ccc2nc(N3CCCC3)c(C#N)cc2c1	13.1	-0.9	5.5	91.7*	-1.9	-1.18	1016*	1175*
Cc1ccc(S(=O)(=O)N2CCCCC2)cc1C(=O)Nc1ncn[nH]1	-0.1	0.4	-5.9	0.0921	1.3	-0.222	.	.
COC(=O)c1c(NC(=O)c2ccoc2C)sc2c1CCC2	39.8	-1.1	5.4	2.24*	-1.2	0.233	0.418	-44.4
